Measurements from different studies.
Protocols differ between the studies behind these lines.
Target: Cannabinoid receptor 1 (CNR1, Homo sapiens, UniProt P21554)

Clc1ccc2c(C3CCN(CCc4c[nH]c5ccccc45)CC3)c[nH]c2c1
inhibition (ligand displacement, radioligand; 10 µM): -27%

O=C1N=C(N2CCCCN2)S/C1=C\c1ccc(F)cc1O
inhibition (ligand displacement, radioligand; 10 µM): < 10%

N#Cc1c(Oc2cccc(OS(=O)(=O)CCCC(F)(F)F)c2)cccc1C(F)(F)F
Emax (calcium signal, agonist, fluorescence; CHO): 39%

CCOC(=O)C(CC)(CCCSCCOCCOCCNc1ccc([N+](=O)[O-])c2nonc12)NC(=O)c1ccc(C2CC2)c(Cc2ccc(F)cc2)n1 (racemic)
Emax (cAMP, agonist): 126%

COc1ccc(S(=O)(=O)N2CCCCC2)cc1C
inhibition (ligand displacement, radioligand; 10 µM): < 30%

CN(CCN1CCC(OC(=O)Nc2ccccc2-c2ccccc2)CC1)C(=O)c1ccc(CN2CCC(C(N)=O)CC2)cc1
inhibition (ligand displacement, radioligand; 1 µM): -3%

CC(C)C(NC(=O)c1nn(Cc2ccc(F)cc2)c2ccccc12)C(N)=O (centres unmarked)
Emax (calcium signal, agonist, fluorescence): 120%

c1ccc(C(NCCNC(c2ccccc2)c2ccccc2)c2ccccc2)cc1
inhibition (cell-free assay; 10 µM): 102%

COCc1c(-c2cc3cc(C)cc(OC)c3s2)c2c(N)ncnn2c1CN1CCNC(=O)C1
inhibition (ligand displacement, radioligand; 10 µM): 26%

CCN(CC)CCCC[C@H](NC(=O)[C@H](CC(C)C)NC(=O)[C@H](C)NC(=O)[C@H](Cc1ccccc1)NC(=O)c1ccc(C(C)(C)C)cc1)C(=O)N[C@@H](CO)C(=O)OC
remaining binding (ligand displacement, radioligand; 10 µM): 113%

CC(C)N1CCC[C@H]1CNC(=O)c1cn(C2CCCC2)c(=O)c2c1c1ccccc1n2C
inhibition (ligand displacement, radioligand; 10 µM): 48%
